Test results: ChEMBL document CHEMBL1149653, “Hydroxyethylene isosteres of selective neuronal nitric oxide synthase inhibitors” (Bioorg Med Chem, 2007)

Tests used:
Nitric oxide synthase 1 = Nitric oxide synthase 1 (Rattus norvegicus, UniProt P29476); assay: Inhibition of recombinant rat brain nNOS expressed in Escherichia coli
Nitric oxide synthase 3 = molecular target: T1, Nitric oxide synthase 3 (Bos taurus, UniProt P29473); assay: Inhibition of recombinant bovine eNOS expressed in Escherichia coli
T1 sequence (P29473 whole entry): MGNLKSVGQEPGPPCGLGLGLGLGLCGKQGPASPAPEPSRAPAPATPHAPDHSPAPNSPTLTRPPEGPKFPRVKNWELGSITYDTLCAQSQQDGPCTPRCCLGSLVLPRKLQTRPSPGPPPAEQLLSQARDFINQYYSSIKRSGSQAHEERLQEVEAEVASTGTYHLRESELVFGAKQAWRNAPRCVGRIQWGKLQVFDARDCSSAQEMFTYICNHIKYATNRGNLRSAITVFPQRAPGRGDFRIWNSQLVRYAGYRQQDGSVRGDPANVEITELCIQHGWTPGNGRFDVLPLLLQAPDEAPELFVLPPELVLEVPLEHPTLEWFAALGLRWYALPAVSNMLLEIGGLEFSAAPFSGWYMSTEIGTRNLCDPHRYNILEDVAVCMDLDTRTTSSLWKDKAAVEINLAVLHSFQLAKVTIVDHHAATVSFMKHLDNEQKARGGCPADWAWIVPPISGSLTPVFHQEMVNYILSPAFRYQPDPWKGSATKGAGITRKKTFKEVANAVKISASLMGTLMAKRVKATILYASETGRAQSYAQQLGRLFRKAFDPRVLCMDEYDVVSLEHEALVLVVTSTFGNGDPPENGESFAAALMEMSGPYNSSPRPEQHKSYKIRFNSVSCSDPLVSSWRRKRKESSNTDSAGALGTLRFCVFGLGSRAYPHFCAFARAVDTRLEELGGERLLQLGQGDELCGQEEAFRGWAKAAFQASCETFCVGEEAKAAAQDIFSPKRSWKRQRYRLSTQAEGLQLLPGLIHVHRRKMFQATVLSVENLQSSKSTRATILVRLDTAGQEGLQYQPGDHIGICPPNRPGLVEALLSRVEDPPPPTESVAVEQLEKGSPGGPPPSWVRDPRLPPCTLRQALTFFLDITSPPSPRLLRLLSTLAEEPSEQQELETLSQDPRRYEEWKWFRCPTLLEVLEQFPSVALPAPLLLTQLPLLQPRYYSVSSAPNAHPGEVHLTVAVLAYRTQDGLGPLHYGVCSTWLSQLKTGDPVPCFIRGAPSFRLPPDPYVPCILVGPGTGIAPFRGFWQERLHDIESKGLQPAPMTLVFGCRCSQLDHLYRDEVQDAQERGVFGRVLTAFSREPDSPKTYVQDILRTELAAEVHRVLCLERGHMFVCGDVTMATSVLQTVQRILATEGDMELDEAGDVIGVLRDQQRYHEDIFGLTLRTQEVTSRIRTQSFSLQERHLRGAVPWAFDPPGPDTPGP

[1] = molecular target: T2, Nitric oxide synthase, inducible (Mus musculus, UniProt P29477); assay: Inhibition of recombinant mouse macrophage iNOS expressed in Escherichia coli
T2 sequence (P29477 whole entry): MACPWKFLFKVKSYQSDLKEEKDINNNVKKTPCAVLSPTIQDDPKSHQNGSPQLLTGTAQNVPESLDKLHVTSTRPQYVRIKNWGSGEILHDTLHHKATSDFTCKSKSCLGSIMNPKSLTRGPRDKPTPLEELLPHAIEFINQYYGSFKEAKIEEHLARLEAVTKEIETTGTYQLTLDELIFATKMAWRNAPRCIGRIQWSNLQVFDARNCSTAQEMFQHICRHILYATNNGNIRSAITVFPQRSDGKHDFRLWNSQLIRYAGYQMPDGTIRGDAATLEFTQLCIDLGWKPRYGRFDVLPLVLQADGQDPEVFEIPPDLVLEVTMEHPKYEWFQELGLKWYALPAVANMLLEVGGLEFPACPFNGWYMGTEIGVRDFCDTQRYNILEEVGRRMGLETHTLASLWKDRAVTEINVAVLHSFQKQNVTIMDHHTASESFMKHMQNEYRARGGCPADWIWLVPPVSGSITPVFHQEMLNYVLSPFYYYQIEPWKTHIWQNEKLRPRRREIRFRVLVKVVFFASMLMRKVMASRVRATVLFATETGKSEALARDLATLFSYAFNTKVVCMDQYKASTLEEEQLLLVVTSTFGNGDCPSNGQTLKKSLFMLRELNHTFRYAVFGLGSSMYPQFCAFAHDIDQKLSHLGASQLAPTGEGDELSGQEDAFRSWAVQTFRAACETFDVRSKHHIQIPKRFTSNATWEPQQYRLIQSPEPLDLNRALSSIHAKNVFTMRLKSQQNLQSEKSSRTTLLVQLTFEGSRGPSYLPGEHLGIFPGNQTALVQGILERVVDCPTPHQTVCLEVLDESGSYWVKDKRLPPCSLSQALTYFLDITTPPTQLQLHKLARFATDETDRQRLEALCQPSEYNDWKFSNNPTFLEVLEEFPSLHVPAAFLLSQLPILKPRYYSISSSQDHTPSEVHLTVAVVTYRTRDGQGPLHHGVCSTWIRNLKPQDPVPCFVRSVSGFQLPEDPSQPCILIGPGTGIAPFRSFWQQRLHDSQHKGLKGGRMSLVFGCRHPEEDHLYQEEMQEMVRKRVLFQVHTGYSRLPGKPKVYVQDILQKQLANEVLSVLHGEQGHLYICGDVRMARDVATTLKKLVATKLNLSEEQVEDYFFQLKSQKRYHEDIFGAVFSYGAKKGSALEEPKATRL
Method in brief: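 Enzyme purified from E. coli, added to start the reaction. Conditions: 30 °C, 100 mM Hepes pH 7.4, 10 µM L-arginine, 100 µM DTT, 100 µM NADPH, 6.5 µM H4B, […], no added Ca2+ or calmodulin. NO capture was read as the A400 rise over 1 min.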

[2] = Selectivity for nNOS over iNOS
[3] = Selectivity for nNOS over eNOS

Chain of Nitric oxide synthase 1 (P29476 whole entry): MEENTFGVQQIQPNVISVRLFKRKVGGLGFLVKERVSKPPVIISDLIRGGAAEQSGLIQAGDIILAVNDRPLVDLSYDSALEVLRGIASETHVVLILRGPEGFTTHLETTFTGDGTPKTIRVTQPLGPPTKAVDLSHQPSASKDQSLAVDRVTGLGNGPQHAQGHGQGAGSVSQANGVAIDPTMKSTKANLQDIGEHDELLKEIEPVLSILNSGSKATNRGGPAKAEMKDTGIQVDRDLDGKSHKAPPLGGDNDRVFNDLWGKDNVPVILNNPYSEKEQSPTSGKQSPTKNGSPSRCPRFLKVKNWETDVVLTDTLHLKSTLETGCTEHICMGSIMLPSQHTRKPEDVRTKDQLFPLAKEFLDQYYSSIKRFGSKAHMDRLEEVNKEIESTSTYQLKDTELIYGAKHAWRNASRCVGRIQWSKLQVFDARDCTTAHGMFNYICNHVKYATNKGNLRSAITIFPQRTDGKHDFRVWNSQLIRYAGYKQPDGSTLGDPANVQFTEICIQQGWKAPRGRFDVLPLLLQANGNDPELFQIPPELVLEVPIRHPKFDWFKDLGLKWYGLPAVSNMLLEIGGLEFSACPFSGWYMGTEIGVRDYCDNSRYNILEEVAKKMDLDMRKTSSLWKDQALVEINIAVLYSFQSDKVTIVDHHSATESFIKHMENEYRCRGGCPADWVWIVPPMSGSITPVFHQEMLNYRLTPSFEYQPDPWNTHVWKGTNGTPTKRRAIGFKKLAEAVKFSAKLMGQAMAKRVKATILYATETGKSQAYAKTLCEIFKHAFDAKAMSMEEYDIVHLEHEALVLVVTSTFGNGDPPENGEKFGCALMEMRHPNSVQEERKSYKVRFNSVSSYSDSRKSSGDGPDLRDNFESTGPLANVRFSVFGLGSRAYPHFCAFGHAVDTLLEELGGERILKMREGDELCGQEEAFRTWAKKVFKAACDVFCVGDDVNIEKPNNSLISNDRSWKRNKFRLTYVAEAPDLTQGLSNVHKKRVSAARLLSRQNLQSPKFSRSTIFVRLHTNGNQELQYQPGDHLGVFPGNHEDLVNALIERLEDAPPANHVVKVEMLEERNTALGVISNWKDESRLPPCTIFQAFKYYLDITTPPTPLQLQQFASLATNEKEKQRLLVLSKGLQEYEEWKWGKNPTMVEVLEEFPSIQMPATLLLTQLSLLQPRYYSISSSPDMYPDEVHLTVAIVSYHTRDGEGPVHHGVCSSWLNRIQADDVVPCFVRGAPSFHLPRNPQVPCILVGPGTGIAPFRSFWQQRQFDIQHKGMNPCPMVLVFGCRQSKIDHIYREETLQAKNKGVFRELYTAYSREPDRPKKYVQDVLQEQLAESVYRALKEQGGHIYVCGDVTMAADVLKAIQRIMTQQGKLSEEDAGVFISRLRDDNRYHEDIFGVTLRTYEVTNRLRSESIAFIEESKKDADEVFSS

## NC(=NCCC[C@H](N)C[C@H](O)CCO)N[N+](=O)[O-]
Nitric oxide synthase 1
  IC50: 168 µM
Nitric oxide synthase 3
  IC50: 1660 µM
[1]
  IC50: 1290 µM

## NC(=NCCC[C@H](N)C[C@@H](O)CCO)N[N+](=O)[O-]
Nitric oxide synthase 1
  IC50: 106 µM
Nitric oxide synthase 3
  IC50: 1090 µM
[1]
  IC50: 331 µM

## N=C(NCCC[C@H](N)C[C@H](O)CCO)N[N+](=O)[O-]
[2]
  Ratio IC50: 7.7
[3]
  Ratio IC50: 9.9

## N=C(NCCC[C@H](N)C[C@H](O)CCN)N[N+](=O)[O-]
[2]
  Ratio IC50: 18
[3]
  Ratio IC50: 143

## N=C(NCCC[C@H](N)C[C@H](O)CCCO)N[N+](=O)[O-]
[2]
  Ratio IC50: 0.54
Nitric oxide synthase 1
  IC50: 490 µM
Nitric oxide synthase 3
  IC50: 879 µM
[3]
  Ratio IC50: 1.8
[1]
  IC50: 266 µM

## NCCC[C@H](O)C[C@@H](N)CCCN=C(N)N[N+](=O)[O-]
Nitric oxide synthase 1
  IC50: 23.5 µM
  Ki: 2.8 µM
Nitric oxide synthase 3
  IC50: 1390 µM
[1]
  IC50: 361 µM

## N=C(NCCC[C@H](N)C[C@@H](O)CCCO)N[N+](=O)[O-]
[2]
  Ratio IC50: 2.1
[3]
  Ratio IC50: 10.1

## N=C(NCCC[C@H](N)C[C@H](O)CCCN)N[N+](=O)[O-]
[2]
  Ratio IC50: 33
Nitric oxide synthase 1
  IC50: 6.8 µM
  Ki: 0.83 µM
Nitric oxide synthase 3
  IC50: 1530 µM
[3]
  Ratio IC50: 225
[1]
  IC50: 313 µM

## N=C(NCCC[C@H](N)C[C@@H](O)CCN)N[N+](=O)[O-]
[2]
  Ratio IC50: 107
Nitric oxide synthase 1
  IC50: 2.4 µM
  Ki: 0.29 µM
Nitric oxide synthase 3
  IC50: 1140 µM
[3]
  Ratio IC50: 475
[1]
  IC50: 257 µM

## N=C(NCCC[C@H](N)C[C@@H](O)CCCN)N[N+](=O)[O-]
[2]
  Ratio IC50: 15
[3]
  Ratio IC50: 59

## N=C(NCCC[C@H](N)C[C@@H](O)CCO)N[N+](=O)[O-]
[2]
  Ratio IC50: 3.1
[3]
  Ratio IC50: 10.2

## NC(=NCCC[C@H](N)C[C@@H](O)CCCO)N[N+](=O)[O-]
Nitric oxide synthase 1
  IC50: 255 µM
Nitric oxide synthase 3
  IC50: 2580 µM
[1]
  IC50: 524 µM

## NCC[C@@H](O)C[C@@H](N)CCCN=C(N)N[N+](=O)[O-]
Nitric oxide synthase 1
  IC50: 9.4 µM
  Ki: 1.1 µM
Nitric oxide synthase 3
  IC50: 1340 µM
[1]
  IC50: 167 µM
